Calls of active or inactive are those of the source. The calls are words filed in the database; no cut-off is given here.
How the values were obtained:
Liver carboxylesterase 1 [1] = biological target: T1, Liver carboxylesterase 1 (Homo sapiens, UniProt P23141); assay: Inhibition of human liver carboxylesterase1 using o-nitrophenyl acetate as substrate after 5 mins by spectrophotometry
T1 sequence (P23141 whole entry): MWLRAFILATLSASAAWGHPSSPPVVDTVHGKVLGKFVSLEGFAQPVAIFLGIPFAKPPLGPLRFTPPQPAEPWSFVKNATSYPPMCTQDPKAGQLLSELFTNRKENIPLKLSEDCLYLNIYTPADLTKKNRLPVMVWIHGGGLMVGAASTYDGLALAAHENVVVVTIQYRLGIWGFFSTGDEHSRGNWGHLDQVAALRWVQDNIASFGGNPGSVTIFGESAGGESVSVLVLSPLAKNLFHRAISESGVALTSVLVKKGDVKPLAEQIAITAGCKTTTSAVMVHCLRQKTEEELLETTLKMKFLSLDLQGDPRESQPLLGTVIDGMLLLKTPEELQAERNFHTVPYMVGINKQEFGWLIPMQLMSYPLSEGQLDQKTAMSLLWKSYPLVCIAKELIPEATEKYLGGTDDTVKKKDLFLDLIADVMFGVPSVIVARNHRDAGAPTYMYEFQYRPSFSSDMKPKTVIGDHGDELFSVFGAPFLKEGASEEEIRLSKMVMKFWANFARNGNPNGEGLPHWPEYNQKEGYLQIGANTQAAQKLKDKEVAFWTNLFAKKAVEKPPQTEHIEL
In short: (§1)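 hCE1 and rabbit liver CE were purified from baculovirus-infected Spodoptera frugiperda cells, with 3 mM o-nitrophenyl acetate as substrate. A4₂₀ was read every 15 s for 5 min versus no-inhibitor wells. Screening was at 100 μM; compounds giving >50% reduction were rescreened from 1 pM to 100 μM. Ki came from fitting a partial-inhibition (α, β) model.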

Cocaine esterase [2] = biological target: T2, Cocaine esterase (Homo sapiens, UniProt O00748); assay: Inhibition of human intestinal carboxylesterase using o-nitrophenyl acetate as substrate after 5 mins by spectrophotometry
T2 sequence (O00748 whole entry): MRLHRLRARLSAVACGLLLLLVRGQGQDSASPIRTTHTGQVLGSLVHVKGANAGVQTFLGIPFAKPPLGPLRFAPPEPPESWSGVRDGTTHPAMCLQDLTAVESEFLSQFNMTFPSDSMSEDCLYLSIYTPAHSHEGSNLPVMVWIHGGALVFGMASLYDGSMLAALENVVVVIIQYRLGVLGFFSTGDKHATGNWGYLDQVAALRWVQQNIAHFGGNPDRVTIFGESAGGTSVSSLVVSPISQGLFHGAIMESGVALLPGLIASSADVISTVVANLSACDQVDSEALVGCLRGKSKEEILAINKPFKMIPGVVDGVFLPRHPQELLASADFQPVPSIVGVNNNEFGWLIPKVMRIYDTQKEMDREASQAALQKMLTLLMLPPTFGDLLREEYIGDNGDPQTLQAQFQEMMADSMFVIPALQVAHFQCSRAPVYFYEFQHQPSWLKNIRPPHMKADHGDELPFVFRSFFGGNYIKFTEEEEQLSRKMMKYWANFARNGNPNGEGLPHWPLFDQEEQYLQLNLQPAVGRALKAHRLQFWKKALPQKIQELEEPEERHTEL

Liver carboxylesterase 1 [3] = biological target: T3, Liver carboxylesterase 1 (Oryctolagus cuniculus, UniProt P12337); assay: Inhibition of rabbit liver carboxylesterase using o-nitrophenyl acetate as substrate after for 5 mins by spectrophotometry; in short: as §1
T3 sequence (P12337 whole entry): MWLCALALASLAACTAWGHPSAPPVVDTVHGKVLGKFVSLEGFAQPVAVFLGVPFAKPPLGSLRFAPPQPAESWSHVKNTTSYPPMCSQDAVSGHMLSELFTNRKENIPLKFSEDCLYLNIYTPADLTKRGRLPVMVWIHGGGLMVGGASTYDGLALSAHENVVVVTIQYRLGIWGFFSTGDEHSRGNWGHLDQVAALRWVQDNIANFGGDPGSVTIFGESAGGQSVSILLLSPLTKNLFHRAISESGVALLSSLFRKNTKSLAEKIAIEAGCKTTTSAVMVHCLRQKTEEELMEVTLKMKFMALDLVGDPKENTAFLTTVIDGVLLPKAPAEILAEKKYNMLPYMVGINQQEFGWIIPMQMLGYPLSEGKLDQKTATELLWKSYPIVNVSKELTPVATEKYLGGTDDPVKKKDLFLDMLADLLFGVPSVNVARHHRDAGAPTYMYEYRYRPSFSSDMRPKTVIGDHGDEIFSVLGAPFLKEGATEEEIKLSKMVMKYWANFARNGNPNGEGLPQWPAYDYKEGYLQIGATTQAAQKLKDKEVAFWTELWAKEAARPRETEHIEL

Acetylcholinesterase = Acetylcholinesterase (Homo sapiens, UniProt P22303); assay: Inhibition of human acetylcholinesterase using acetylthiocholine as substrate by spectrophotometry
In short: (§2)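 Human AChE and BChE were commercial enzymes. Substrate was 1 mM acetylthiocholine for AChE and 1 mM butyrylthiocholine for BChE.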

Cholinesterase = Cholinesterase (Homo sapiens, UniProt P06276); assay: Inhibition of human butyrylcholinesterase using butyrylthiocholine as substrate by spectrophotometry; in short: as §2
[4] = Stability of the compound assessed as hydrolysis liberating phenol in aqueous solution at pH 7.4 after 5 mins; type: physicochemical; details: read-out: Activity
In short: (§3)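 Compound at 200 μM in 50 mM Hepes pH 7.4, held 1, 5 or 20 min at rt or 37°C, with or without CE. Reactions were stopped with acetonitrile. Products were identified by reverse-phase HPLC with UV detection against phenol/thiophenol/aniline marker standards and no-enzyme samples.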

[5] = Cytotoxicity against human U373MG cells expressing human intestinal carboxylesterase after 4 days in drug free medium by coulter counter in presence of CPT-11; type: functional, cell-based, U-373MG ATCC; details: U373 MG, 96 h
In short: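 U373MG cells stably expressing hiCE, seeded at 50,000 cells/well and left to adhere overnight. Cells were pre-incubated 1 h with inhibitor (10 μM), then exposed 2 h to inhibitor plus CPT-11 (0–100 μM). After washing, cells grew 4 days (~3 doublings) in drug-free medium and were counted. Runs were in triplicate, with survival compared to inhibitor-free controls. IC50 was taken from survival curves.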

U373 MG = assay: Reduction of CPT-11 induced cytotoxicity against human U373MG cells at 10 uM pre-incubated for 1 hr measured after 4 days in drug free medium by coulter counter; type: functional, cell-based; details: U-373MG ATCC
In short: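 U373MG cells expressing hiCE were plated at 50,000 cells/well and left to adhere overnight. They got 1 h pre-incubation with 10 μM inhibitor, then 2 h with inhibitor plus CPT-11 (0–100 μM). Cells were washed, grown 4 days drug-free and Coulter-counted. Runs were in triplicate against no-inhibitor controls, and IC50 came from survival curves.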

[6] = Cytotoxicity against human U373MG cells expressing human intestinal carboxylesterase after 4 days in drug free medium by coulter counter; type: functional, cell-based, U-373MG ATCC; details: U373 MG, 96 h
[7] = Stability of the compound assessed as hydrolysis liberating thiophenol in aqueous solution at pH 7.4 after 5 mins; type: physicochemical; set-up: scale not given: the % may be the effect or the level left; details: buffer, pH 7.4, 5 min; in short: as §3
Cocaine esterase [8] = biological target: T2, Cocaine esterase; assay: Inhibition of human intestinal carboxylesterase assessed as hydrolysis of CPT-11 after 5 mins by HPLC
[9] = biological target: T4, intestinal carboxylesterase (cocaine esterase) (Homo sapiens, UniProt O00748); assay: Inhibition of intestinal carboxylesterase in human U373MG cells using 4-methylumbelliferone acetate as substrate at 10 uM after 1 hrs pre-incubation by fluorimetry; type: cell-based, U-373MG ATCC; details: U373MG cells with intestinal carboxylesterase, probe 4-methylumbelliferone acetate
T4 sequence (O00748 whole entry): T2 sequence (O00748 whole entry)

Cholinesterase, sequence (P06276 whole entry): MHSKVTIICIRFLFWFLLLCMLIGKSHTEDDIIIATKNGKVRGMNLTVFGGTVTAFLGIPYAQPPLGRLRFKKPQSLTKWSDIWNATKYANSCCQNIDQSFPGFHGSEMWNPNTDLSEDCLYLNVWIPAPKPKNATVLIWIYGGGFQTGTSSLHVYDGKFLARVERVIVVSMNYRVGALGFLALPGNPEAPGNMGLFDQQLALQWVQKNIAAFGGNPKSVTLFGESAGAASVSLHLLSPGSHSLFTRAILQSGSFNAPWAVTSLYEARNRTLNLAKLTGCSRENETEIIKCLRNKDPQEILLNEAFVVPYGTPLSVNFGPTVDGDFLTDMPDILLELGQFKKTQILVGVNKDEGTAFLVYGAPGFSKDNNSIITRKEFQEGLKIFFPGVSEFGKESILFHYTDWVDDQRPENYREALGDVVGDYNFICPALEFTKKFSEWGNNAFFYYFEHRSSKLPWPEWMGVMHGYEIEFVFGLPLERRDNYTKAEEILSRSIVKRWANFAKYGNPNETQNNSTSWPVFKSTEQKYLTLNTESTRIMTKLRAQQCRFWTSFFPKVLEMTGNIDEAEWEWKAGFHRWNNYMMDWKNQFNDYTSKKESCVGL
Acetylcholinesterase, sequence (P22303 whole entry): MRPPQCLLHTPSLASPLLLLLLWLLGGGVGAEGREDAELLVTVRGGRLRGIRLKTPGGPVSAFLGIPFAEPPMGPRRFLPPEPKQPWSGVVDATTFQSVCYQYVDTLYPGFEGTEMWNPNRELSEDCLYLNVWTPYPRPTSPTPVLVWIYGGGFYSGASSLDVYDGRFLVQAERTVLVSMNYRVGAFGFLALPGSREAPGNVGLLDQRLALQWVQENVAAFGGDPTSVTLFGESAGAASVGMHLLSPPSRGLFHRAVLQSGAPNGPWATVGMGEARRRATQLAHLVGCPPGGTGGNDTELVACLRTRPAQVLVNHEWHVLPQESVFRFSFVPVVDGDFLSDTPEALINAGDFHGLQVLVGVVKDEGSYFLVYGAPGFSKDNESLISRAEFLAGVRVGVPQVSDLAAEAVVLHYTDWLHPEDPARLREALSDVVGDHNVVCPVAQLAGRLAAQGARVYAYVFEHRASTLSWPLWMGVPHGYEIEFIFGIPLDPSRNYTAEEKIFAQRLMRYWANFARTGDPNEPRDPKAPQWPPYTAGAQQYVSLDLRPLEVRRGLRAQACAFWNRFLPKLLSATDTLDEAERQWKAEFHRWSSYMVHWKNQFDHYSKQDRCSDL

O=C(Oc1ccccc1)C(=O)Oc1ccccc1 [DIPHENYL ETHANEDIOAT]
Ki (Liver carboxylesterase 1 [1]): > 100 µM | Ki (Cocaine esterase [2]): > 100 µM | Ki (Liver carboxylesterase 1 [3]): > 100 µM | Ki (Acetylcholinesterase): > 100 µM | Ki (Cholinesterase): > 100 µM | degraded at 5 min [4]: > 40%

CCCCCC(=O)C(=O)c1ccccc1
Ki (Liver carboxylesterase 1 [1]): 0.00665 µM | Ki (Liver carboxylesterase 1 [3]): 0.11 µM | Ki (Acetylcholinesterase): > 100 µM | Ki (Cholinesterase): > 100 µM

CCCC(=O)C(=O)CCC
Ki (Liver carboxylesterase 1 [1]): 8.06 µM | Ki (Liver carboxylesterase 1 [3]): 17.8 µM | Ki (Acetylcholinesterase): > 100 µM | Ki (Cholinesterase): > 100 µM

CCCCCCC(=O)C(=O)CCCCCC
Ki (Liver carboxylesterase 1 [1]): 0.0048 µM | IC50 [5]: 4 µM | Ki (Acetylcholinesterase): > 100 µM | Ki (Cholinesterase): > 100 µM | Activity (U373 MG): inactive | IC50 [6]: > 100 µM

O=C(C(=O)C(Br)c1ccccc1)C(Br)c1ccccc1 (stereo not given)
Ki (Liver carboxylesterase 1 [1]): 0.107 µM | Ki (Acetylcholinesterase): > 100 µM | Ki (Cholinesterase): > 100 µM

O=C(Cc1ccccc1)C(=O)C(Br)c1ccccc1 (stereo not given)
Ki (Liver carboxylesterase 1 [1]): 2.63 µM | Ki (Liver carboxylesterase 1 [3]): 3.68 µM | Ki (Acetylcholinesterase): > 100 µM | Ki (Cholinesterase): > 100 µM

CCCCCC(=O)C(=O)CCCCC
Ki (Liver carboxylesterase 1 [1]): 0.003 µM | Ki (Acetylcholinesterase): > 100 µM | Ki (Cholinesterase): > 100 µM

CCCCC(=O)C(=O)CCCC
Ki (Liver carboxylesterase 1 [1]): 0.0466 µM | Ki (Acetylcholinesterase): > 100 µM | Ki (Cholinesterase): > 100 µM

O=C(C(=O)c1ccccc1)c1ccccc1 [BENZIL]
IC50 [5]: 22.9 µM | IC50 [6]: > 100 µM

CCCCCCC(=O)C(=O)c1ccccc1
Ki (Liver carboxylesterase 1 [1]): 0.00219 µM | Ki (Liver carboxylesterase 1 [3]): 0.0281 µM | IC50 [5]: 10.2 µM | Ki (Acetylcholinesterase): > 100 µM | Ki (Cholinesterase): > 100 µM | IC50 [6]: > 100 µM

O=C(Nc1ccccc1)C(=O)Nc1ccccc1
Ki (Liver carboxylesterase 1 [1]): > 100 µM | Ki (Cocaine esterase [2]): > 100 µM | Ki (Liver carboxylesterase 1 [3]): > 100 µM | Ki (Acetylcholinesterase): > 100 µM | Ki (Cholinesterase): > 100 µM

CCc1c2c(nc3ccc(OC(=O)N4CCC(N5CCCCC5)CC4)cc13)-c1cc3c(c(=O)n1C2)COC(=O)[C@]3(O)CC
IC50 [6]: 3.6 µM

CCCCCCCCC(=O)C(=O)CCCCCCCC
Ki (Liver carboxylesterase 1 [1]): 0.00084 µM | Ki (Acetylcholinesterase): > 100 µM | Ki (Cholinesterase): > 100 µM

CCC(=O)C(=O)CC
Ki (Liver carboxylesterase 1 [1]): > 100 µM | Ki (Cocaine esterase [2]): > 100 µM | Ki (Liver carboxylesterase 1 [3]): > 100 µM | Ki (Acetylcholinesterase): > 100 µM | Ki (Cholinesterase): > 100 µM

CCCCC(=O)C(=O)c1ccccc1
Ki (Liver carboxylesterase 1 [1]): 0.0261 µM | Ki (Acetylcholinesterase): > 100 µM | Ki (Cholinesterase): > 100 µM

CCCC(=O)C(=O)c1ccccc1
Ki (Liver carboxylesterase 1 [1]): 0.102 µM | Ki (Acetylcholinesterase): > 100 µM | Ki (Cholinesterase): > 100 µM

O=C(Cc1ccccc1)C(=O)Cc1ccccc1
Ki (Liver carboxylesterase 1 [1]): 3.08 µM | Ki (Cocaine esterase [2]): 21.6 µM | Ki (Liver carboxylesterase 1 [3]): > 100 µM | Ki (Acetylcholinesterase): > 100 µM | Ki (Cholinesterase): > 100 µM

O=C(Sc1ccccc1)C(=O)Sc1ccccc1
Ki (Liver carboxylesterase 1 [1]): > 100 µM | Ki (Cocaine esterase [2]): > 100 µM | Ki (Liver carboxylesterase 1 [3]): > 100 µM | Ki (Acetylcholinesterase): > 100 µM | Ki (Cholinesterase): > 100 µM | Activity [7]: > 40%

O=C(C(=O)C1CCCCC1)C1CCCCC1
Ki (Liver carboxylesterase 1 [1]): 0.005 µM | Ki (Cocaine esterase [2]): 0.072 µM | Ki (Liver carboxylesterase 1 [3]): 0.027 µM

CCC(=O)C(=O)c1ccccc1
Ki (Liver carboxylesterase 1 [1]): 1.55 µM | Ki (Cocaine esterase [2]): 2.42 µM | Ki (Liver carboxylesterase 1 [3]): 12.5 µM | Ki (Acetylcholinesterase): > 100 µM | Ki (Cholinesterase): > 100 µM | Ki (Cocaine esterase [8]): 2.01 µM | inhibition at 1 h, 10 µM [9]: 70.3%

CCCCCCCC(=O)C(=O)CCCCCCC
Ki (Liver carboxylesterase 1 [1]): 0.0076 µM | Ki (Acetylcholinesterase): > 100 µM | Ki (Cholinesterase): > 100 µM
